Bioassay records (PubChem)
C2C12 statin: suppressors of simvastatin-induced myotoxicity in C2C12 myotubes | 330,000 tested, 0.78% active | ATP luminescence, 48 h; scaled: DMSO 0, geranylgeraniol control 100 | rescue of ATP level, % at 7.49 µM;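 active means mean ATP rescue above about 67%, or every replicate alone reaching that limit, limit read from the data, passing the limit was not always enough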;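 further: myotubes were challenged with 10 µM simvastatin during compound exposure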
rRNA inh HTS: inhibitors of bacterial rRNA selective over humanized ribosomes. AID 720706. 350,000 tested, 1.6% active. E. coli WT GFP vs humanized-ribosome RFP mutants, fluorescence, 24 h; hits give low values; DMSO median 0, no signal -100. GFP signal change (wild-type ribosome), % (no concentration beside the values);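 active means significant combined selectivity score with lowered wild-type GFP, culture density cut under 30%, mutant RFP and density less affected; inactive means any of these conditions unmet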
SIRT5 inh: blocks human SIRT5 desuccinylation of peptide. 330,000 tested, 1.1% active. Purified SirT5, succinyl-peptide AMC, trypsin-coupled fluorescence. inhibition, % at 15 µM. AID 652115; in the data active means inhibition above about 15%
Target sequence (Q9NXA8 whole entry, looked up): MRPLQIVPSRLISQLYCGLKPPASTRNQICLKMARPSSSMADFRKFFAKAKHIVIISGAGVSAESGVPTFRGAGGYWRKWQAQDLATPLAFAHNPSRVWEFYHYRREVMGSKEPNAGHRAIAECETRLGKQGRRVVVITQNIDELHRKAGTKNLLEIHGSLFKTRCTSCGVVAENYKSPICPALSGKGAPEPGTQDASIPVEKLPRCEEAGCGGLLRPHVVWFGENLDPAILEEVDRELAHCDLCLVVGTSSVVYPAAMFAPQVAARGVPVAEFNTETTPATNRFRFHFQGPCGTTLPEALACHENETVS
E-sel inducer: E-selectin induction on HUVECs | AID 686992 | activation, % at 7.58 µM | P16581 | HUVEC E-selectin immunofluorescence imaging; normalized: neutral wells 0, TNF-alpha wells 100 | 260,000 tested, 0.37% active;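 active means mean E-selectin-positive cell signal at least 10% of the positive control, reached in at least 60% of replicates, without over 20% cell loss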
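Test system: HUVEC; input: 3,000 HUVEC/well; measured by: immunofluorescence imaging; read-out: % PE-positive cells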
FGF22 binding: FGF22 (human) thermal shift binding; activity (Tm shift, normalised), % at 9.99 µM; Q9HCT0; recombinant FGF22 thermal shift, SYPRO orange fluorescence; percent of sucrose octasulfate shift, DMSO zero; 340,000 tested, 1.5% active;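 active means mean Tm shift, scaled 0 neutral to 100 positive control, at about 1.3% or above, every replicate too, limit read from the data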
Target sequence (Q9HCT0 whole entry, looked up): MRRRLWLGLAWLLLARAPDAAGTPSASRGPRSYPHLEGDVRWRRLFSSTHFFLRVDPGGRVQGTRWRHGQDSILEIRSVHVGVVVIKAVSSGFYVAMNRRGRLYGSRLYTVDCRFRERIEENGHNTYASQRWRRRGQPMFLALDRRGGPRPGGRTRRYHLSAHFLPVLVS
FN deposit inh: fibronectin deposition inhibition; AH1F fibroblasts, Alexa488-fibronectin deposition fluorescence, overnight; inhibition, % at 12.6 µM; 350,000 tested, 0.086% active; AID 743247;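 active means mean inhibition across replicates of 30% or more, regardless of how many single replicates reach that level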;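 further: positive control wells lacked labelled fibronectin entirely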
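Schedule: 1 h cell adhesion before compound, then overnight fibronectin incubation; test system: AH1F fibroblast monolayer depositing Alexa488-labelled fibronectin into matrix; quantity: 10000 AH1F cells per well; probe or stimulus: fluorescent fibronectin at 24 nM final; signal: fluorescence, ex 485 nm, em 525 nm; evaluation: percent inhibition as loss of matrix-bound fibronectin fluorescence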
Numbers without * were called inactive. In the library only some 4% were active in any assay of this set; here they are far more common.

Screening COc1ccc(Br)cc1/C=N/NC(=O)CNC(=O)C1COc2ccccc2O1 (centres undefined) returned C2C12 statin -3, rRNA inh HTS 2, SIRT5 inh 1, FGF22 binding 0 and FN deposit inh -10.
`Fc1ccc(NC(=S)Nc2cc(-c3ccccc3)[nH]n2)cc1Cl` gave C2C12 statin -7, rRNA inh HTS -54*, SIRT5 inh 0, E-sel inducer 30*, FGF22 binding 0 and FN deposit inh 6.
For Cc1ccc(NC(=O)CN(C)CC(=O)Nc2ccc(F)c(Cl)c2)cc1 the results were C2C12 statin -2, rRNA inh HTS -52, SIRT5 inh -2, FGF22 binding 1 and FN deposit inh -3.
CNC[C@H]1Oc2ccc(NS(=O)(=O)c3ccc(OC)cc3)cc2CC(=O)N([C@@H](C)CO)C[C@@H]1C was read as C2C12 statin 20, rRNA inh HTS 0, SIRT5 inh 4, E-sel inducer 60* and FGF22 binding 0.
CCC(c1nnnn1CCOC)N1CCN(Cc2ccccc2)CC1 (centres undefined) was read as C2C12 statin 4.
CCN=c1scc(C)n1/N=C/c1ccc(O)c(O)c1O was read as E-sel inducer -1 and FN deposit inh 6.
`O=C(N/N=C/c1ccncc1)c1ccc(-n2cccc2)cc1` gave rRNA inh HTS 5, SIRT5 inh -2, E-sel inducer -2, FGF22 binding 1 and FN deposit inh 3.
CCCNC(=O)N1CC2(CN(C(=O)c3cccc(F)c3)C2)c2c([nH]c3cc(OC)ccc23)[C@H]1CO was read as rRNA inh HTS -2, SIRT5 inh -4, E-sel inducer 0 and FGF22 binding 0.
For CC(C)C1C(=O)N(Cc2cn(Cc3ccco3)nn2)CCS(=O)(=O)N1Cc1ccc(-c2ccc(F)cc2)cc1 (centres undefined) the results were C2C12 statin 16, rRNA inh HTS 4, SIRT5 inh 25*, E-sel inducer 0 and FGF22 binding 0.
For [N-]=C=C1C(=S)NC(=O)[C@H]([n+]2ccccc2)[C@H]1c1ccc(Cl)cc1 the results were rRNA inh HTS 2, SIRT5 inh 34*, E-sel inducer 1, FGF22 binding 0 and FN deposit inh -8.
CCOC(=O)N1CCN(C(=O)c2cc(COc3ccc4ncccc4c3)on2)CC1 was read as C2C12 statin -29, rRNA inh HTS -15, SIRT5 inh 20*, E-sel inducer 0, FGF22 binding 0 and FN deposit inh 2.
CCN(CC)C(=O)c1cn(-c2cccc(OC)c2)c(=O)c2ccccc12 was read as C2C12 statin -1, rRNA inh HTS 3, SIRT5 inh 0, E-sel inducer 67*, FGF22 binding 0 and FN deposit inh 0.
Screening C/C(=N\NC(=O)C1CC1)c1ccc(Cl)cc1 returned C2C12 statin -6, rRNA inh HTS 9, SIRT5 inh -1, E-sel inducer 121*, FGF22 binding 0 and FN deposit inh -4.
Screening CCOC(=O)N1CCN(c2c(N3CCOCC3)c(=O)c2=O)CC1 returned C2C12 statin -7, rRNA inh HTS 7, SIRT5 inh 2, E-sel inducer 204*, FGF22 binding 0 and FN deposit inh -2.
Cc1ccc(-c2nc(CS(=O)CC(=O)NC3CCCCC3)c(C)o2)cc1 (centres undefined) was read as C2C12 statin 105*, rRNA inh HTS -7, SIRT5 inh -3, FGF22 binding 0 and FN deposit inh 13.
For CN1CCC(=NNC(=O)CN(c2ccc(Oc3ccccc3)cc2)S(C)(=O)=O)CC1 the results were C2C12 statin 110*, rRNA inh HTS 6, SIRT5 inh -9, E-sel inducer 1, FGF22 binding 0 and FN deposit inh 5.
For COc1ccc(NC(=S)Nc2cccc(Cl)c2)cc1OC the results were C2C12 statin 4, rRNA inh HTS -40, SIRT5 inh 112* and FGF22 binding 0.
`COc1cc(/C=C2\SC(=S)N(C(C(=O)O)c3ccccc3)C2=O)ccc1O` (centres undefined) gave rRNA inh HTS -36, SIRT5 inh 4 and FN deposit inh 1.
`Cc1cccc(-c2csc(N)c2C(=O)OC(C)C)c1` gave C2C12 statin 116*, E-sel inducer 2 and FN deposit inh 14.
`CC(=O)N1CCN(c2nc(-c3ccco3)c3c(c2C#N)CC(C)(C)SC3)CC1` gave C2C12 statin -3.
Screening COC(=O)c1ccc(/C=N/NC(=O)C(=O)NCc2ccccc2)cc1 returned rRNA inh HTS 8, SIRT5 inh 1, FGF22 binding 43* and FN deposit inh -2.
CCCNC(=O)N(C)C[C@H]1Oc2ncc(C3=CCCCC3)cc2C(=O)N([C@@H](C)CO)C[C@H]1C was read as C2C12 statin 15, rRNA inh HTS 0, SIRT5 inh 0, E-sel inducer 0 and FGF22 binding 0.
`COc1ccc(-c2cc(C(=O)O)[nH]n2)cc1OC` gave rRNA inh HTS 8, SIRT5 inh -5, E-sel inducer -1 and FN deposit inh -2.
CN(c1ccc(-c2csc(NC(=O)CCCc3nc4ccccc4c(=O)[nH]3)n2)cc1)S(C)(=O)=O was read as C2C12 statin 2, rRNA inh HTS -6, E-sel inducer 0, FGF22 binding 44* and FN deposit inh 0.
For CC(=O)c1ccc(NC(=S)N2CCN(C(=S)Nc3ccc(C(C)=O)cc3)C(C)C2)cc1 (centres undefined) the results were rRNA inh HTS -5, SIRT5 inh 4, E-sel inducer 2, FGF22 binding 0 and FN deposit inh -10.
`CCCNC(=O)N(C)C[C@H]1Oc2ncc(C3=CCCC3)cc2C(=O)N([C@H](C)CO)C[C@@H]1C` gave C2C12 statin 14, rRNA inh HTS 1, SIRT5 inh 2, E-sel inducer 134* and FGF22 binding 0.
For COc1ccc2cc(CN(CC3CCCO3)S(=O)(=O)c3ccccc3Cl)c(=O)[nH]c2c1 (centres undefined) the results were C2C12 statin 12 and rRNA inh HTS -36*.
